Results reported in ChEMBL document CHEMBL2331366, “Bioactive indole alkaloids and phenyl ether derivatives from a marine-derived Aspergillus sp. Fungus” (J Nat Prod, 2013).
Values after ≈ are worked out from the molar mass of the structure shown. Active and inactive are the calls of the source. No cut-off for these calls is given here.

Experiments:
HL-60 = assay: Cytotoxicity against human HL60 cells assessed as inhibition of cell viability by MTT assay; assay type: functional, cell-based
K562 = assay: Cytotoxicity against human K562 cells assessed as inhibition of cell viability by MTT assay; assay type: functional, cell-based
Pseudomonas putida = assay: Antibacterial activity against Pseudomonas putida ATCC 17848 assessed as growth inhibition; assay type: functional
Summary of the method: (§1)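 In vitro antibacterial test against each listed strain. Activity is reported as MIC (μM), with ciprofloxacin as the positive control.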

Vibrio parahaemolyticus = assay: Antibacterial activity against Vibrio parahaemolyticus ATCC 17802 assessed as growth inhibition; assay type: functional; summary of the method: as §1
[1] = system: Staphylococcus epidermidis; assay: Antibacterial activity against Staphylococcus epidermidis ATCC 12228 assessed as growth inhibition; assay type: functional; summary of the method: as §1
Staphylococcus aureus = assay: Antibacterial activity against Staphylococcus aureus ATCC 27154 assessed as growth inhibition; assay type: functional; summary of the method: as §1
Vibrio anguillarum = assay: Antibacterial activity against Vibrio anguillarum ATCC 19019 assessed as growth inhibition; assay type: functional; summary of the method: as §1
[2] = system: Staphylococcus epidermidis; assay: Ratio of ciprofloxacin MIC to compound MIC for Staphylococcus epidermidis ATCC 12228; assay type: functional
Micrococcus = assay: Antibacterial activity against Micrococcus tetragenus ATCC 13623 assessed as growth inhibition; assay type: functional, organism-based; summary of the method: as §1
Escherichia coli = assay: Antibacterial activity against Escherichia coli ATCC 25922 assessed as growth inhibition; assay type: functional, organism-based; summary of the method: as §1
Bacillus cereus = assay: Antibacterial activity against Bacillus cereus ACCC 11077 assessed as growth inhibition; assay type: functional, organism-based; summary of the method: as §1

Structure (SMILES) | IC50 (HL-60) [µM] | IC50 (K562) [µM] | MIC (Pseudomonas putida) [µM] | MIC (Vibrio parahaemolyticus) [µM] | MIC [1] [µM] | MIC (Staphylococcus aureus) [µM] | MIC (Vibrio anguillarum) [µM] | Ratio [2] | growth inhibition (GI) (Pseudomonas putida) | growth inhibition (GI) (Vibrio parahaemolyticus) | growth inhibition (GI) [1] | growth inhibition (GI) (Micrococcus) | growth inhibition (GI) (Escherichia coli) | growth inhibition (GI) (Bacillus cereus) | growth inhibition (GI) (Staphylococcus aureus) | growth inhibition (GI) (Vibrio anguillarum)
COc1cc(C)cc(Oc2cc(C)cc(OC)c2O)c1O | > 10 | > 10 | > 100 | > 100 | > 100 | 100 (≈ 29 µg/mL) | 100 (≈ 29 µg/mL) | – | – | – | – | – | – | – | – | –
COC(=O)c1c(C)cc(Oc2cc(C)cc(O)c2)cc1O | > 10 | 5.94 | 21.7 (≈ 6.26 µg/mL) | 21.7 (≈ 6.26 µg/mL) | 2.71 (≈ 0.781 µg/mL) | 10.9 (≈ 3.14 µg/mL) | 21.7 (≈ 6.26 µg/mL) | – | – | – | – | – | – | – | – | –
COC(=O)c1c(C)c(Br)c(Oc2c(Br)c(C)c(Br)c(O)c2Br)c(Br)c1O | – | – | > 100 | > 100 | 100 (≈ 68.3 µg/mL) | 100 (≈ 68.3 µg/mL) | 9.23 (≈ 6.3 µg/mL) | – | – | – | – | – | – | – | – | –
CC(=O)Oc1cc(C)cc(Oc2cc(C)cc(O)c2)c1 | – | – | 100 (≈ 27.2 µg/mL) | 100 (≈ 27.2 µg/mL) | 100 (≈ 27.2 µg/mL) | > 100 | 46 (≈ 12.5 µg/mL) | – | – | – | – | – | – | – | – | –
CC(=O)Oc1cc(C)cc(Oc2cc(C)cc(OC(C)=O)c2)c1 | – | – | > 100 | > 100 | > 100 | > 100 | > 100 | – | – | – | – | – | – | – | – | –
CCCCCOc1cc(C)cc(Oc2cc(C)cc(O)c2)c1 | – | – | 10.4 (≈ 3.12 µg/mL) | 10.4 (≈ 3.12 µg/mL) | 20.8 (≈ 6.25 µg/mL) | 20.8 (≈ 6.25 µg/mL) | 10.4 (≈ 3.12 µg/mL) | – | – | – | – | – | – | – | – | –
CCCCCOc1cc(C)cc(Oc2cc(C)cc(OCCCCC)c2)c1 | – | – | > 100 | 100 (≈ 37.1 µg/mL) | > 100 | > 100 | > 100 | – | – | – | – | – | – | – | – | –
CCCOc1cc(C)cc(Oc2cc(C)cc(O)c2)c1 | – | – | 100 (≈ 27.2 µg/mL) | 2.87 (≈ 0.782 µg/mL) | 46 (≈ 12.5 µg/mL) | 46 (≈ 12.5 µg/mL) | 23 (≈ 6.26 µg/mL) | – | – | – | – | – | – | – | – | –
Cc1cc(O)cc(Oc2cc(C)cc(OC(=O)c3ccccc3)c2)c1 | – | – | > 100 | 18.7 (≈ 6.25 µg/mL) | 18.7 (≈ 6.25 µg/mL) | > 100 | > 100 | – | – | – | – | – | – | – | – | –
Cc1c(Br)c(O)c(Br)c(Oc2c(Br)c(C)c(Br)c(O)c2Br)c1Br | – | – | 1.11 (≈ 0.781 µg/mL) | 1.11 (≈ 0.781 µg/mL) | 0.556 (≈ 0.391 µg/mL) | 1.11 (≈ 0.781 µg/mL) | 1.11 (≈ 0.781 µg/mL) | 5 | – | – | – | – | – | – | – | –
C=CC(C)(C)[C@]1(C[C@@H]2NC(=O)[C@@]3(OC)CCCN3C2=O)C(=O)Nc2c1ccc1c2C=CC(C)(C)O1 | > 10 | > 10 | – | – | – | – | – | – | inactive | inactive | inactive | inactive | inactive | inactive | inactive | inactive
C=CC(C)(C)[C@]1(C[C@@H]2NC(=O)[C@@]3(O)CCCN3C2=O)C(=O)Nc2c1ccc1c2C=CC(C)(C)O1 | > 10 | > 10 | – | – | – | – | – | – | inactive | inactive | inactive | inactive | inactive | inactive | inactive | inactive
O=C(O)c1cn(C2CC2)c2cc(N3CCNCC3)c(F)cc2c1=O [CIPROFLOXACIN] | – | – | 0.195 (≈ 0.0646 µg/mL) | 0.195 (≈ 0.0646 µg/mL) | – | 0.78 (≈ 0.258 µg/mL) | 0.0975 (≈ 0.0323 µg/mL) | – | – | – | – | – | – | – | – | –
Cc1cc(O)cc(Oc2cc(C)cc(O)c2O)c1 [CORDYOL C] | > 10 | > 10 | 100 (≈ 24.6 µg/mL) | 100 (≈ 24.6 µg/mL) | 100 (≈ 24.6 µg/mL) | 100 (≈ 24.6 µg/mL) | 100 (≈ 24.6 µg/mL) | – | – | – | – | – | – | – | – | –
COc1cc(C)cc(Oc2cc(C)cc(OC)c2OC)c1O [CORDYOL D] | > 10 | > 10 | > 100 | > 100 | > 100 | > 100 | > 100 | – | – | – | – | – | – | – | – | –
COc1cc(C)cc(Oc2cc(C)cc(O)c2)c1 [CORDYOL E] | > 10 | > 10 | 51.2 (≈ 12.5 µg/mL) | 51.2 (≈ 12.5 µg/mL) | 25.6 (≈ 6.25 µg/mL) | 51.2 (≈ 12.5 µg/mL) | 25.6 (≈ 6.25 µg/mL) | – | – | – | – | – | – | – | – | –
C=CC(C)(C)[C@]1(C[C@@H]2NC(=O)C3=CCCN3C2=O)C(=O)Nc2c1ccc1c2C=CC(C)(C)O1 [DEHYDRONOTOAMIDE C] | > 10 | > 10 | – | – | – | – | – | – | inactive | inactive | inactive | inactive | inactive | inactive | inactive | inactive
Cc1cc(O)cc(Oc2cc(C)cc(O)c2)c1 [DIORCINOL] | > 10 | > 10 | 100 (≈ 23 µg/mL) | 100 (≈ 23 µg/mL) | 27.2 (≈ 6.26 µg/mL) | 54.3 (≈ 12.5 µg/mL) | 100 (≈ 23 µg/mL) | – | – | – | – | – | – | – | – | –
CC1(C)C=Cc2c(ccc3c2NC(=O)[C@@]32C[C@@]34NC(=O)[C@]5(CCCN5C3=O)C[C@H]4C2(C)C)O1 [NOTOAMIDE B] | > 10 | > 10 | – | – | – | – | – | – | inactive | inactive | inactive | inactive | inactive | inactive | inactive | inactive
C=CC(C)(C)[C@]1(C[C@@H]2NC(=O)[C@@H]3CCCN3C2=O)C(=O)Nc2c1ccc1c2C=CC(C)(C)O1 [NOTOAMIDE C] | > 10 | > 10 | – | – | – | – | – | – | inactive | inactive | inactive | inactive | inactive | inactive | inactive | inactive
C=CC(C)(C)[C@]1(C[C@@H]2NC(=O)[C@]3(O)CCCN3C2=O)C(=O)Nc2c1ccc1c2C=CC(C)(C)O1 [NOTOAMIDE M] | > 10 | > 10 | – | – | – | – | – | – | inactive | inactive | inactive | inactive | inactive | inactive | inactive | inactive
C=CC(C)(C)[C@]1(C[C@@H]2NC(=O)[C@]3(OC)CCCN3C2=O)C(=O)Nc2c1ccc1c2C=CC(C)(C)O1 [NOTOAMIDE Q] | > 10 | > 10 | – | – | – | – | – | – | inactive | inactive | inactive | inactive | inactive | inactive | inactive | inactive
CC1(C)C=Cc2c(ccc3c4c([nH]c23)C(C)(C)[C@@H]2C[C@]35CCCN3C(=O)[C@@]2(C4)NC5=O)O1 [STEPHACIDIN A] | > 10 | > 10 | > 100 | > 100 | 14.5 (≈ 6.26 µg/mL) | > 100 | > 100 | – | – | – | – | – | – | – | – | –
